# Screens: PubChem, several laboratories
# A selection: hits, their analogues and other compounds. The true share with any hit is near 2.7%.
# NadD block: inhibitors of Staphylococcus aureus NadD. purified NadD enzyme, colorimetric absorbance read-out. inhibition, % at 20 µM. hit rate 0.78% among 360,000. AID 602399; in the data active = inhibition above about 26%
# CSN inh: inhibitors of human CSN-mediated cullin deneddylation; Q92905; Purified CSN, SCF-Nedd8-OG deneddylation, fluorescence polarization; inhibition, % at 12.5 µM; hit rate 0.38% among 360,000; AID 651999;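 active = pattern-corrected inhibition above about 35%, with an unprinted fluorescence ratio check between 0.5 and 1.5, limit read from the data, passing the limit was not always enough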;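 note: 0% = enzyme with substrate and 100% = substrate without enzyme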
#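 Material: purified human Csn5 enzyme expressed in HEK293T cells / Medium: Tris buffer pH 7.5, NaCl, DTT, Tween-20, trehalose, ovalbumin / Compound dosing: 12.5 µM single point / Schedule: 90 min incubation of compound, enzyme and substrate at room temperature / Signal: fluorescence polarization of the substrate / Control set: no-enzyme wells high, enzyme-with-substrate wells low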
# HNF4A DNA FP: change in binding of human HNF4 alpha to DNA; hit rate 0.3% among 360,000; activity change, % at 10 µM; P41235; HNF4a-FITC DNA binding, fluorescence polarization, 1 h; in the data active = activity change above about 30%, passing the limit was not always enough
# TPT1 inhibitor: C. albicans TPT1 enzyme inhibition. recombinant caTPT1, FP RNA substrate dephosphorylation. inhibition, % at 5 µM. hit rate 0.81% among 300,000. AID 1962;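 active = inhibition above the mean of all tested compounds plus 3 SD, set per screening campaign, cut at about 24% in these data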;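 note: plate controls were DMSO alone for no effect and ferristatin control at 100 nM for full effect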
# Rpn11 inh: inhibitors of human proteasome Rpn11; O00487; human 26S proteasome, Ub4-pepOG fluorescence polarization; 20S core pre-blocked with epoxomicin; inhibition, % at 20 µM; hit rate 0.59% among 360,000;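 active = inhibition at 20 µM, scaled to each plate's controls, above about 33%, limit read from the data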
# Target sequence (O00487 whole entry, looked up): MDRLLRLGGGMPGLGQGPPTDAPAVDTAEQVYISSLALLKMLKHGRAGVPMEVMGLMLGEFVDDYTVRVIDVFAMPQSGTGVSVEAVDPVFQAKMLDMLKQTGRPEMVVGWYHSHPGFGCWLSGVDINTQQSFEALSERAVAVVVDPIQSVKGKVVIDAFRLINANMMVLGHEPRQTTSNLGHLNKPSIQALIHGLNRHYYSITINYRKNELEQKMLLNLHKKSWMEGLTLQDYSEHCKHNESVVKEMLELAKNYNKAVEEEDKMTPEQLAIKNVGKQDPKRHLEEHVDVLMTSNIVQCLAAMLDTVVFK
# PP1 inh: blocks human PP1-alpha phosphatase, a PP5 counter-screen; inhibition, % at 6.7 µM; P62136; purified PP1alpha, OMFP fluorescence; hit rate 0.9% among 320,000;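 active = inhibition above the mean inhibition of all tested compounds plus 3 SD, computed separately for each screening campaign, cut at about 15% in these data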
# TPT1 inh confirm: confirmation of Candida albicans TPT1 inhibitors | inhibition, % at 5 µM | shares compounds with TPT1 inhibitor | hit rate 74% among 2,400 | recombinant caTPT1, fluorescence polarization, RNase T1 coupled;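 active = inhibition above the primary screen limit, the mean inhibition of all tested compounds plus 3 SD, cut at about 25% in these data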
# RNase T1 inh: RNase T1 inhibition in TPT1 counter-screen. shares compounds with TPT1 inhibitor. RNase T1 cleavage, fluorescence polarization, 1536-well. inhibition, % at 5 µM. hit rate 83% among 2,400;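 active = inhibition above the solvent-only control well mean plus 3 SD, limit set per screening run, cut at about 23% in these data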;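 note: plate controls were DMSO wells with enzyme for no effect and wells without RNase T1 for full effect; inhibitors block cleavage so intact labeled substrate keeps polarization high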
# Target sequence (P00651 whole entry, looked up): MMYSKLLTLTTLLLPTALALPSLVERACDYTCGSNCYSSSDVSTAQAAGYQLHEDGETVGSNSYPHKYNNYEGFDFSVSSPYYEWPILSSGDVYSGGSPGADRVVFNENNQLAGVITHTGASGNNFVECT
# PP1 confirm: human PP1 phosphatase inhibition, confirmation. shares compounds with PP1 inh. purified PP1alpha, OMFP substrate fluorescence. inhibition, % at 6.7 µM. hit rate 52% among 1,900;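 active = mean PP1 inhibition above a set limit taken from the earlier primary screen, cut at about 15% in these data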
# PP5 counter: counter-screen for PP1 inhibitors: human PP5 phosphatase inhibition; shares compounds with PP1 inh; purified PP5c, OMFP fluorescence; inhibition, % at 6.7 µM; hit rate 4% among 1,900; AID 2360;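 active = mean PP5 inhibition over triplicate wells above about 9.5% taken from the earlier PP1 screen, limit read from the data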
# Rpn11 confirm: Rpn11 inhibition confirmation, single concentration; shares compounds with Rpn11 inh; purified human 26S proteasome, Ub4-pepOG fluorescence polarization; proteasome pretreated with epoxomicin; inhibition, % at 20 µM; hit rate 29% among 1,900
# MMP-2 counter: MMP-2 (human) inhibition counter-screen; shares compounds with Rpn11 inh; recombinant MMP-2, FRET peptide cleavage fluorescence; inhibition, % at 20 µM; hit rate 4% among 1,900; AID 602330;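 note: human MMP-2 activated beforehand with APMA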
# Thrombin FP: thrombin (bovine) inhibition counter-screen | inhibition, % at 20 µM | shares compounds with Rpn11 inh | bovine thrombin cleavage of Ub4-pepOG, fluorescence polarization | hit rate 13% among 1,900;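 active = mean inhibition at least 40% at 20 µM, or signal 3 deviations below plate average, so some actives read negative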;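 note: plate controls were thrombin with DMSO for no effect and buffer wells lacking thrombin for full effect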
# An asterisk follows results filed as active; nt = no result shown. Cut-off read from the data, not from the text of the source, unless noted: active = inhibition above about 40%; inactive = the rest.
SMILES,NadD block,CSN inh,HNF4A DNA FP,TPT1 inhibitor,Rpn11 inh,PP1 inh,TPT1 inh confirm,RNase T1 inh,others
COC(=O)C1=C(c2ccc(-c3ccccc3)c(F)c2)C[C@@H]2CC[C@H]1N2C(=O)NCc1cc(C)oc1C(F)(F)F,-1,1,-2,nt,3,14,nt,nt,
Cc1ccccc1N1C(=O)/C(=C/c2ccco2)C(=O)NC1=S,nt,nt,nt,80*,nt,69*,80*,14,PP1 confirm=35*;PP5 counter=2
CCOc1ccc(N2C(=O)/C(=C/c3ccco3)C(=O)NC2=S)cc1,87*,104,-69,47*,nt,5,16,20,
CCN1C(=O)C(=Cc2ccc(C)s2)C(=O)N(CC)C1=S,17,17,4,31*,nt,-2,9,13,
CCN(CC)c1ccc(/C=C2/C(=O)NC(=O)N(CC3CCCO3)C2=O)cc1 (centres undefined),8,-8,-1,-12,-41,-7,nt,nt,
CCCCN1C(=O)/C(=C\c2ccco2)C(=O)N(CCc2ccccc2)C1=O,14,21,3,43*,26,10,6,9,
CN1C(=O)/C(=C\c2ccc(Br)s2)C(=O)NC1=S,34*,11,1,25*,55*,1,15,27*,Rpn11 confirm=-2;MMP-2 counter=-1;Thrombin FP=6
NS(=O)(=O)c1ccc(N=Nc2c(O)[nH]c(=S)[nH]c2=O)cc1,-1,-2,1,0,5,-4,nt,nt,
CCc1ccccc1NC(=O)CN1CCN(C(=O)COc2ccccc2C#N)CC1,-4,-5,-5,nt,3,2,nt,nt,
O=[N+]([O-])c1cc2c(cc1CNCCc1ccc3c(c1)OCO3)OCO2,5,-1,-4,32*,7,0,6,10,
O=C(/C=C/c1ccccc1)NC(=S)N1C[C@H]2C[C@H](C1)c1cccc(=O)n1C2,-1,0,-1,-4,-8,-6,nt,nt,
CCOC(=O)c1cccc(NC(=O)c2c(O)[nH]c(=O)[nH]c2=O)c1,-7,-1,2,-3,-4,19*,nt,nt,PP1 confirm=12;PP5 counter=-2
CCN1C[C@]2(COC)CC[C@H](OC)[C@@]34C1[C@]1(OCO[C@@]15C[C@H](OC)[C@H]1C[C@@H]3[C@@H]5[C@H]1OC)[C@@H](O)[C@H]24,1,-1,-3,-1,0,0,nt,nt,
O=[N+]([O-])c1cccnc1N1CCCNCC1,-6,-5,1,1,9,0,nt,nt,
CC(C)(C)c1cc(C=C(C#N)C#N)cc(C(C)(C)C)c1O,-5,9,12,61*,39,-1,82*,90*,
CC1([N+](=O)[O-])COP(=O)(NCc2cccnc2)OC1 (centres undefined),1,0,7,nt,4,nt,nt,nt,
CC1=NCCc2c1[nH]c1ccccc21,-3,18,37,25*,62*,10,17,22*,Rpn11 confirm=-4;MMP-2 counter=-29;Thrombin FP=-6
O=C(CCc1ccccc1)N1Cc2cc(-c3ccccc3)ccc2-n2nncc2C1,3,3,0,nt,0,nt,nt,nt,
Cc1cccc(C)c1-n1nnnc1C(c1ccnc2ccccc12)N1CCC2(CC1)C(=O)NCN2c1ccccc1 (centres undefined),5,1,2,nt,7,nt,nt,nt,
O=c1[nH]c(=O)n(-c2cccc3ccccc23)c(O)c1/C=N/N1CCCCC1c1cccnc1 (centres undefined),-1,27,33*,51*,44*,0,67*,81*,Rpn11 confirm=90*;MMP-2 counter=26;Thrombin FP=67*
CCN(CC)C(=O)c1ccc2c(c1)C1C=CCC1C(C(=O)O)N2 (centres undefined),19,10,-42,nt,-27,nt,nt,nt,
O=c1[nH]c(=O)n(CCC2=CCCCC2)c(O)c1/C=N/Nc1cccc2ccccc12,31*,11,0,10,13,21*,nt,nt,PP1 confirm=18*;PP5 counter=2
FC(F)(F)Oc1ccc(NC2=NCCCS2)cc1,-6,4,0,0,-5,-3,nt,nt,
O=c1c2ccccc2nc(/C=C/c2ccccc2)n1-c1ccc(O)cc1,0,3,4,-5,-7,6,nt,nt,
NC(=S)/N=C/c1c(O)[nH]c(=O)[nH]c1=O,1,8,2,16,12,-4,nt,nt,
SMILES,NadD block,CSN inh,HNF4A DNA FP,TPT1 inhibitor,Rpn11 inh,PP1 inh,TPT1 inh confirm,RNase T1 inh,others
CC1C=CCCC12C(=O)NC(=O)NC2=O (centres undefined),3,-2,-3,nt,3,nt,nt,nt,
COc1ccc(CNCCc2ccc(Cl)cc2)c(OC)c1OC,-9,0,2,-5,-7,0,nt,nt,
Clc1ccc(C(Cn2ccnc2)OCc2csc3c(Cl)cccc23)c(Cl)c1 (centres undefined),13,-5,1,6,2,32*,nt,nt,PP1 confirm=29*;PP5 counter=-1
O=C(O)c1ccc(/C=C/c2nc3ccccc3c(=O)n2-c2ccc(Br)cc2)cc1,4,3,2,-1,6,2,nt,nt,
O=C(c1cc(C(=O)NCc2ccccc2)c(=O)n(Cc2ccccc2)c1)c1cc(Cl)ccc1O,20,5,10,9,37,18*,nt,nt,PP1 confirm=16*;PP5 counter=1
CCN1C[C@@]2(COC)C3[C@@H](OC)[C@H]4[C@@H]1[C@@]3(C1C[C@H]3[C@H](O)C1[C@]4(O)C[C@H]3OC)[C@@H](OC)C[C@H]2O (some centres undefined),-2,-4,4,-2,4,-7,nt,nt,
O=C(NCc1ccccc1)c1cccn(Cc2ccccc2)c1=O,-9,3,3,0,-6,0,nt,nt,
O=c1[nH]c(=S)[nH]c(O)c1N=Nc1ccc2c(c1)OCCO2,-5,34,48*,25*,77*,2,35*,48*,Rpn11 confirm=29;MMP-2 counter=-6;Thrombin FP=45*
Cc1ccccc1N1C(=O)NC(=O)/C(=C/c2ccc(N3CCOCC3)o2)C1=O,-1,132,108*,123*,nt,11,136*,138*,
Cc1cccc(N2C(=O)/C(=C/c3ccc(N4CCN(C)CC4)o3)C(=O)NC2=S)c1C,6,123,84*,83*,nt,5,121*,121*,
